In ChEMBL document CHEMBL4706507, “Chromones bearing amino acid residues: Easily accessible and potent inhibitors of the breast cancer resistance protein ABCG2” (Eur J Med Chem, 2020):

Key:
ABCC1 (MRP1) [1] = target: T1, ABCC1 (MRP1) (Homo sapiens, UniProt P33527); assay: Inhibition of ABCC1 (unknown origin) expressed in Flp-In-293 cells assessed as maximal inhibition at 10 uM by FACS based flow cytometry
ABCC1 (MRP1) [2] = target: T1, ABCC1 (MRP1); assay: Inhibition of ABCC1 (unknown origin) expressed in Flp-In-293 cells assessed as maximal inhibition at 1 uM by FACS based flow cytometry
[3] = target: T2, Broad substrate specificity ATP-binding cassette transporter ABCG2 (Homo sapiens, UniProt Q9UNQ0); assay: Inhibition of ABCG2 (unknown origin) expressed in HEK293 cells assessed as maximal inhibition at 1 uM by FACS based flow cytometry; settings: hek293, 1 µM
T2 sequence (Q9UNQ0 whole entry): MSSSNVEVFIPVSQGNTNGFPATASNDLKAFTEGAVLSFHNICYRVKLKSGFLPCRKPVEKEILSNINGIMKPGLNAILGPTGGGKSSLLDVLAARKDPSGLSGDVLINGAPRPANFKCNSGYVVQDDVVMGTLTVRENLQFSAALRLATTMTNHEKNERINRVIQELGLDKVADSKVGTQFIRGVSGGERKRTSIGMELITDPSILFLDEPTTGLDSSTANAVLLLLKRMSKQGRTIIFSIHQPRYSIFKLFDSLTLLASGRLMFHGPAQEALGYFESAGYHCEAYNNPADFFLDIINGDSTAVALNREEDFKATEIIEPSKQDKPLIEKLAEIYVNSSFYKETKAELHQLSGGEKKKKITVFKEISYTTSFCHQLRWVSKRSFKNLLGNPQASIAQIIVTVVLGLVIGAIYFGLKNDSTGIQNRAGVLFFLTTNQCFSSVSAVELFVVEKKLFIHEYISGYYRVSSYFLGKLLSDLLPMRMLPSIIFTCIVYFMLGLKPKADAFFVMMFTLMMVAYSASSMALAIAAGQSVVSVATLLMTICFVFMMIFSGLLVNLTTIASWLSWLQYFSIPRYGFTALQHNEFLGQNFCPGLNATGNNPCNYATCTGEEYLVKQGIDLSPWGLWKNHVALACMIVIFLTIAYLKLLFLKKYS

[4] = target: T2, Broad substrate specificity ATP-binding cassette transporter ABCG2; assay: (§1) Inhibition of ABCG2 (unknown origin) in HEK293 cells assessed as maximal inhibition of mitoxantrone efflux at 1 uM by fluorescence based flow cytometry relative to control; type: cell-based; settings: hek293, 1 µM
Summary of the method: (§2)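 Efflux assay in HEK293-ABCG2 cells, with parental HEK293 cells as negative control. Cells seeded at 5×10^4/well overnight, then given compound plus 4 µM mitoxantrone (0.5% DMSO) for 30 min at 37 °C. Cells washed, trypsinized and resuspended in cold DPBS with 2% BSA.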

ABCB1 [5] = target: T3, ABCB1 (Homo sapiens, UniProt P08183); assay: Inhibition of ABCB1 (unknown origin) expressed in NIH/3T3 cells assessed as maximal inhibition at 10 uM by FACS based flow cytometry
[6] = target: T2, Broad substrate specificity ATP-binding cassette transporter ABCG2; assay: Inhibition of ABCG2 (unknown origin) in HEK293 cells assessed as maximal inhibition of mitoxantrone efflux by fluorescence based flow cytometry; type: cell-based
Summary of the method: as §2

[7] = Cytotoxicity against human HEK293 cells assessed as cell viability at 20 uM measured after 72 hrs by MTT assay; type: cell-based; settings: read-out: Activity
ABCB1 [8] = target: T3, ABCB1; assay: Inhibition of ABCB1 (unknown origin) expressed in NIH/3T3 cells assessed as maximal inhibition at 1 uM by FACS based flow cytometry
[9] = Cytotoxicity against human HEK293 cells assessed as cell viability at 10 uM measured after 72 hrs by MTT assay; type: cell-based; settings: read-out: Activity
ABCG2 = target: T4, ABCG2 (Homo sapiens, UniProt Q9UNQ0); assay: as §1; type: cell-based; settings: HEK293 cells with ABCG2, probe mitoxantrone, read-out: Imax
T4 sequence (Q9UNQ0 whole entry): T2 sequence (Q9UNQ0 whole entry)
Summary of the method: as §2

T1 sequence (P33527 whole entry): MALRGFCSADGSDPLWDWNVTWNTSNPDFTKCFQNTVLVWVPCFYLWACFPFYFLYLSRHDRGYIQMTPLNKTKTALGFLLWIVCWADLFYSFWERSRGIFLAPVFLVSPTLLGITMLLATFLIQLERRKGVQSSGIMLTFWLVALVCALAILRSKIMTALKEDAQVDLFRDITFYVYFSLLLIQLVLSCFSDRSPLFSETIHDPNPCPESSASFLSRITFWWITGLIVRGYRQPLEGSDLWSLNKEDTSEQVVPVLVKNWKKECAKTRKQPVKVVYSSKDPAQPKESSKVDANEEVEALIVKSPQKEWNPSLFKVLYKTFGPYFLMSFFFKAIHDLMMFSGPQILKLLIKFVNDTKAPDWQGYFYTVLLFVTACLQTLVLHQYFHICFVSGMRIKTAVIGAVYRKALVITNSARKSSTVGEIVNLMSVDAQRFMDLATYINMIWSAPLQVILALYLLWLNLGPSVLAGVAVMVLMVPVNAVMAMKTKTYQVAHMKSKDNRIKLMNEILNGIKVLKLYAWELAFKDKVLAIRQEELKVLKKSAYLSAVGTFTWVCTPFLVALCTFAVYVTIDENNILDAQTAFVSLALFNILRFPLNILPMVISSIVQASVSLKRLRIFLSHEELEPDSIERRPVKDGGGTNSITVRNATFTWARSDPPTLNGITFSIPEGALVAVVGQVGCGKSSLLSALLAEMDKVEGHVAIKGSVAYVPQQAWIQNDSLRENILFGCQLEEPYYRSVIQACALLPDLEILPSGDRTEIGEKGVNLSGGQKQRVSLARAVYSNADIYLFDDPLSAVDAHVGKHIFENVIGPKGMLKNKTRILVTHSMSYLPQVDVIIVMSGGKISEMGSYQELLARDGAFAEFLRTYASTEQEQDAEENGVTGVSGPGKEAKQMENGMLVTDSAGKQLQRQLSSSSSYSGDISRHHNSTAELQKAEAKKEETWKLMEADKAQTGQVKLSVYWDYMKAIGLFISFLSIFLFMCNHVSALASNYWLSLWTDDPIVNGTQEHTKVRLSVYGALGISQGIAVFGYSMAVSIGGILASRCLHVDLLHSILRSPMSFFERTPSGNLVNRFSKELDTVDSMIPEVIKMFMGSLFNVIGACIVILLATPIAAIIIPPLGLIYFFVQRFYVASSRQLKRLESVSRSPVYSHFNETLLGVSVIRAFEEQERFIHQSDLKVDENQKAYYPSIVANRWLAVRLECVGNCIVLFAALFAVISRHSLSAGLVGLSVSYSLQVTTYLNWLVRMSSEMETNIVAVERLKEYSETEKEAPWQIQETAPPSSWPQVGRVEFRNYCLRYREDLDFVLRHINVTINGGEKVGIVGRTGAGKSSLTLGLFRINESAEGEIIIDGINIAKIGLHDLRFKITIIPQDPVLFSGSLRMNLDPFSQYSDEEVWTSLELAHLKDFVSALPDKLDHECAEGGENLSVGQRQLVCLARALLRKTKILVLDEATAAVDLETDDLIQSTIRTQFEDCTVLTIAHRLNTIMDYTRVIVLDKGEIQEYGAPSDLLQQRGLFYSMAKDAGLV
T3 sequence (P08183 whole entry): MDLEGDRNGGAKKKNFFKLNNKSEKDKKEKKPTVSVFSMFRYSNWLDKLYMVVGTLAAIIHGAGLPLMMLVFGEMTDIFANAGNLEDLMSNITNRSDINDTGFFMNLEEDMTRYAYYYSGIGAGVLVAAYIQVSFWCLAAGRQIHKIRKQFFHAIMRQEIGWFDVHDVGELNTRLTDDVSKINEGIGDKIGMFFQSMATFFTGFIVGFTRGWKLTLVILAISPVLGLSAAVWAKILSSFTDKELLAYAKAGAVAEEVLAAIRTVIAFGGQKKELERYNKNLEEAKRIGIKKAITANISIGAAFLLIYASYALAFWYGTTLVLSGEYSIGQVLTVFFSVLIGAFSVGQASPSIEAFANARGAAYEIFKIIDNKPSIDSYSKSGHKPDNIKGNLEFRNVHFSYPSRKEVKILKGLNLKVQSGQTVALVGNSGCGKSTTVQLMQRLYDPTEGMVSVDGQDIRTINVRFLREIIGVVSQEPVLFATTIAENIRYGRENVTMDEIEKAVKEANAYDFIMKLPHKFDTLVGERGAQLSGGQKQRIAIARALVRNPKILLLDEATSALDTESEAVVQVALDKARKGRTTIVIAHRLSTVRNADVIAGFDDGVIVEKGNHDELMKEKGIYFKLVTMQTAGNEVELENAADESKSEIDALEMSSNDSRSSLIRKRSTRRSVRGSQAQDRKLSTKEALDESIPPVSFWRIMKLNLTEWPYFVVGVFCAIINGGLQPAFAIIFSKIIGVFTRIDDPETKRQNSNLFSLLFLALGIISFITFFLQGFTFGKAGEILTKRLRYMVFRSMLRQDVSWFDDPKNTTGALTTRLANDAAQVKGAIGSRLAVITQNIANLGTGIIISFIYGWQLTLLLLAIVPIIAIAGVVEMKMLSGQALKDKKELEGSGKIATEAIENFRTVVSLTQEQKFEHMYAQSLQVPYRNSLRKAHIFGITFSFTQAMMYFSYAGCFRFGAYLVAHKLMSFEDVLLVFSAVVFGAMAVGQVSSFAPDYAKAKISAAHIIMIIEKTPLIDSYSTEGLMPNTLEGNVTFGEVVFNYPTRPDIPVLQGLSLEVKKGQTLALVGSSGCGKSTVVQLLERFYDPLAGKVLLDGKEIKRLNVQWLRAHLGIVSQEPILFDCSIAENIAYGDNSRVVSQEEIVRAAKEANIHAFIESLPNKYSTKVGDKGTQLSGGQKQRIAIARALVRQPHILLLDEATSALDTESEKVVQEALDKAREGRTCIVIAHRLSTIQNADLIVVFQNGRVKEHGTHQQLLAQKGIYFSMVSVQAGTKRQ

Row | Compound | inhibition at 10 µM (ABCC1 (MRP1) [1]) | inhibition at 1 µM (ABCC1 (MRP1) [2]) | inhibition (INH) [3] | inhibition at 10 µM (ABCB1 [5]) | inhibition at 1 µM (ABCB1 [8]) | Imax [4] | EC50 [6] | viability at 72 h, 20 µM [7] | viability at 72 h, 10 µM [9] | Emax at 1 µM (ABCG2)
1 | CC[C@@H](C)[C@H](NC(=O)c1cc(=O)c2c(OCc3ccccc3Br)cccc2o1)C(=O)N[C@@H](CC(C)C)C(=O)OC | 13% | 10% | 83% | 2% | 2% | 83% | 70 nM | 104% |  | 
2 | CC[C@@H](C)[C@H](NC(=O)c1cc(=O)c2c(OCc3ccc(Br)cc3)cccc2o1)C(=O)N[C@@H](CC(C)C)C(=O)OC |  | 11% | 52% | 6% | 4% | 52% | 110 nM | 101% |  | 
3 | COC(=O)[C@@H](NC(=O)c1cc(=O)c2c(OCc3ccccc3Br)cccc2o1)C(C)C |  | 13% | 87% | 7% | 8% | 87% | 50 nM |  | 76% | 
4 | COC(=O)[C@@H](Cc1c[nH]c2ccccc12)NC(=O)c1cc(=O)c2c(OCc3ccc(Br)cc3)cccc2o1 |  | 11.9% | 85% | 6% | 7% | 85% | 290 nM |  | 102% | 
5 | COC(=O)[C@H](Cc1c[nH]c2ccccc12)NC(=O)c1cc(=O)c2c(OCc3ccc(Br)cc3)cccc2o1 |  | 10.3% | 96% | 6% | 7% | 96% | 480 nM |  | 77% | 
6 | CC[C@@H](C)[C@H](NC(=O)c1cc(=O)c2c(OCc3ccc(Br)cc3)cccc2o1)C(=O)OC |  |  |  |  |  |  | 590 nM |  |  | 115%
7 | COC(=O)[C@H](Cc1ccccc1)NC(=O)c1cc(=O)c2c(OCc3ccc(Br)cc3)cccc2o1 |  | 23% |  | 7% | 6% |  | 270 nM |  | 84% | 
8 | COC(=O)[C@H](Cc1c[nH]c2ccccc12)NC(=O)c1cc(=O)c2c(OCc3ccccc3Br)cccc2o1 |  | 23% | 94% | 5% | 7% | 94% | 600 nM |  | 88% | 

Now from value to compound, other results behind:

Row | inhibition at 10 µM (ABCC1 (MRP1) [1]) | inhibition at 1 µM (ABCC1 (MRP1) [2]) | inhibition (INH) [3] | inhibition at 10 µM (ABCB1 [5]) | inhibition at 1 µM (ABCB1 [8]) | Compound | Imax [4] | EC50 [6] | viability at 72 h, 20 µM [7] | viability at 72 h, 10 µM [9] | Emax at 1 µM (ABCG2)
9 |  | 20% | 115% | 5% | 7% | COC(=O)[C@H](CC(C)C)NC(=O)c1cc(=O)c2c(OCc3ccccc3Br)cccc2o1 | 115% | 140 nM |  | 87% | 
10 |  | 5% | 78% |  |  | CC[C@@H](C)[C@H](NC(=O)c1cc(=O)c2c(OCc3ccccc3Br)cccc2o1)C(=O)OC | 78% | 100 nM |  |  | 
11 |  | 12% | 72% | 11% | 2% | CC[C@@H](C)[C@H](NC(=O)c1cc(=O)c2c(OCc3ccc(Br)cc3)cccc2o1)C(=O)N[C@H](C(=O)OC)C(C)C | 72% | 250 nM | 89% |  | 
12 |  | 26% |  | 6% | 5% | COC(=O)[C@H](Cc1ccccc1)NC(=O)c1cc(=O)c2c(OCc3ccccc3Br)cccc2o1 |  | 100 nM |  | 82% | 
13 |  | 11% | 85% | 0% | 0% | CC[C@@H](C)[C@H](NC(=O)c1cc(=O)c2c(OCc3ccccc3Br)cccc2o1)C(=O)N[C@H](C(=O)OC)C(C)C | 85% | 70 nM | 102% |  | 
